We go through 45 molecules from ChEMBL document CHEMBL1129950, “Structural requirements for binding of anandamide-type compounds to the brain cannabinoid receptor” (J Med Chem, 1997).

Test [1] addresses T1, Cannabinoid receptor 1 (Homo sapiens, UniProt P21554). Description: Binding affinity against the cannabinoid receptor. The essentials: (§1)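 Whole rat brain synaptosomal membranes (2.4-3.8 µg protein) were competed against 38-48 fmol [3H]HU-243. Drug was serially diluted in 5 mg/mL fatty-acid-free BSA. Final 1 mL held 45 mM Tris-HCl, 2.7 mM MgCl2, 0.9 mM EDTA and 0.58 mg BSA. Incubation was 30 °C, 90 min. Bound ligand was separated by centrifugation, and pellet tips were scintillation-counted. Ki came from displacement.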

Test [2] concerns the target Cannabinoid receptor 1 (Rattus norvegicus, UniProt P20272). The test can be described thus: In vitro binding affinity was determined against rat brain Cannabinoid receptor 1. The essentials: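 Drug was serially diluted in 5 mg/mL fatty-acid-free BSA. Final 1 mL held 45 mM Tris-HCl, 2.7 mM MgCl2, 0.9 mM EDTA and 0.58 mg BSA. Incubation was 30 °C, 90 min. Bound ligand was separated by centrifugation, and pellet tips were scintillation-counted. Ki came from displacement.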

Test [3] addresses T1, Cannabinoid receptor 1. Description: Binding affinity against the cannabinoid receptor in the presence of PMSF (expt 1).
In test [4] the target is T1, Cannabinoid receptor 1. The test can be described thus: Binding affinity against the cannabinoid receptor in the presence of PMSF (expt 3).
In test [5] the target is T1, Cannabinoid receptor 1. Description: Binding affinity against the Cannabinoid receptor 1 in the presence of PMSF (experiment 2).
The target in test [6] is T1, Cannabinoid receptor 1. Description: Binding affinity against the cannabinoid receptor (expt 1). The essentials: as §1
Test [7] concerns the target T1, Cannabinoid receptor 1. The test can be described thus: Binding affinity against the cannabinoid receptor in the presence of PMSF.
Test [8] concerns the target T1, Cannabinoid receptor 1. The test can be described thus: Binding affinity against the cloned human Cannabinoid receptor 1.
The target in test [9] is T1, Cannabinoid receptor 1. The test can be described thus: Binding affinity against the cannabinoid receptor in the presence of PMSF (experiment 2).
Test [10] deals with T1, Cannabinoid receptor 1. Description: Binding affinity against the cloned human Cannabinoid receptor 1; no activity.

T1 sequence (P21554 whole entry): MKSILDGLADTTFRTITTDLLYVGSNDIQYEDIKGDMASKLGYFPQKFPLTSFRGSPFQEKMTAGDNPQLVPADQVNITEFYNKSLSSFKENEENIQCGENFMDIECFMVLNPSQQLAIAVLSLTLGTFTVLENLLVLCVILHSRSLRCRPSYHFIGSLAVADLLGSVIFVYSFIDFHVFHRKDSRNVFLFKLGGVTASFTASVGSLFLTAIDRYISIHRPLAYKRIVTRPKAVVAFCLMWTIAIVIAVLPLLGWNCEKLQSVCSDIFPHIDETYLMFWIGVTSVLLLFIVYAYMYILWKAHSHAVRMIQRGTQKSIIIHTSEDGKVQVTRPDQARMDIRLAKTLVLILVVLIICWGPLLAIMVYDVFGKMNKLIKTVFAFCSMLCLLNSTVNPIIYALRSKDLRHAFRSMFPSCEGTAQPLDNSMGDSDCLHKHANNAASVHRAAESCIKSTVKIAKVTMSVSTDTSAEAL
Chain of Cannabinoid receptor 1 (Rattus norvegicus, UniProt P20272) (P20272 whole entry): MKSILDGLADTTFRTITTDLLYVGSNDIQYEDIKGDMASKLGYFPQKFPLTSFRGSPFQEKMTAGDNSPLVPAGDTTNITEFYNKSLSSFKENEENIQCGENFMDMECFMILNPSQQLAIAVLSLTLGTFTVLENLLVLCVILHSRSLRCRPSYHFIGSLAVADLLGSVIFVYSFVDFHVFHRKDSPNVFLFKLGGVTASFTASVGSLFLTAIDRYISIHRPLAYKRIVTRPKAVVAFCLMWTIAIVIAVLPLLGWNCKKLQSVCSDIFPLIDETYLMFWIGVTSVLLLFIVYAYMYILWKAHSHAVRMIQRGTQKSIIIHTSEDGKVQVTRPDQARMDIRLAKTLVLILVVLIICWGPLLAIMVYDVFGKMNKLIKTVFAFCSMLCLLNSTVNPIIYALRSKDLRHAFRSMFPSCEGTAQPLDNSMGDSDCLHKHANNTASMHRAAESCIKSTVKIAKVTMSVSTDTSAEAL

In test [1], `CCCCC/C=C\C/C=C\C/C=C\CCCCCCC(=O)NCCO` yielded an inhibitory constant (Ki) of 598 nM. `CCCCC/C=C\C/C=C\C/C=C\C/C=C\CCC(C)(C)C(=O)NC(C)C`: the inhibition constant (Ki) in [2] (read-out: Ki) came to 7.2 nM.

On to `CCCCC/C=C\C/C=C\C/C=C\C/C=C\CCC(C)(C)C(=O)NCCC`, for which the Ki in test [2] (read-out: Ki) was found to be 6.9 nM. Same read-out and setting: the figure for `CCCCC/C=C\C/C=C\C/C=C\C/C=C\CCCC(=O)NC(CO)C(=O)O` (configuration not stated) is over 10000 nM. In the case of `CCCCC/C=C\C/C=C\C/C=C\C/C=C\CCC(C)C(=O)NCCO` (configuration not stated), the inhibition constant (Ki) in test [3] and in [4] was 53 nM each time. On to `CCCCC/C=C\C/C=C\C/C=C\C/C=C\CCCC(=O)N(C)CCO`, for which the Ki in test [5] was 4980 nM; in test [2] (read-out: Ki) it was over 10000 nM; in test [6], 5240 nM. `CCCCC/C=C\C/C=C\C/C=C\C/C=C\CCCC(=O)NCCN(CC)CC`: in [2] (read-out: Ki), the Ki was over 1000 nM. On the same count and under the same terms, the figure for `CCCCC/C=C\C/C=C\C/C=C\C/C=C\CCCC(=O)NC(C)(C)C` is 139 nM. On to `CCCCC/C=C\C/C=C\C/C=C\C/C=C\CCCC(=O)NCCOC`, for which the Ki in [2] (read-out: Ki) worked out at 85.2 nM; in test [1], 650 nM; in test [7], 1820 nM. The molecule `CCCCC/C=C\C/C=C\CCCCCCCC(=O)NCCO` (stereo in doubt; 37) [LINOLEOYLETHANOLAMIDE] had an inhibition constant Ki in [8] of over 41400 nM. On to `CCCCC/C=C\C/C=C\CCCCCCCCCC(=O)NCCO`, for which, in test [2] (read-out: Ki), the Ki was determined as 1500 nM.

For `CCCCC/C=C\C/C=C\C/C=C\C/C=C\CCC(C)C(=O)NC(C)C` (configuration not stated), the inhibitory constant (Ki) in [2] (read-out: Ki) stood at 8.4 nM. In turn, `CC/C=C/C/C=C\C/C=C\C/C=C\C/C=C\C/C=C/CCC(=O)NCCO` yielded an inhibition constant (Ki) in test [8] of 12200 nM. Take `CCCCC/C=C\C/C=C\C/C=C\C/C=C\CCC(C)(C)C(=O)N[C@H](C)CO`: in test [2] (read-out: Ki), the Ki worked out at 31.1 nM. As to `CCCCC/C=C\C/C=C\C/C=C\C/C=C\CCCC(=O)NC(C)C(O)c1ccccc1` (configuration not stated), the Ki in test [2] (read-out: Ki) is over 1000 nM. For the molecule `CC/C=C/C/C=C\C/C=C\C/C=C\CCCCC(=O)NCCO`, the Ki in test [2] (read-out: Ki) was over 1000 nM. Consider `CCCCC/C=C\C/C=C\C/C=C\C/C=C\CCCC(N)=O` [ARACHIDONAMIDE], for which the Ki in [2] (read-out: Ki) was over 1000 nM; in test [8], 9600 nM. Regarding `CCCCC/C=C\C/C=C\C/C=C\C/C=C\CCC(C)(C)C(=O)NCCO`, the Ki in test [2] (read-out: Ki) is 25.5 nM; in test [1], 41 nM; in test [3], 47 nM; in [9] it was 47 nM. As for `CCCCC/C=C\C/C=C\C/C=C\C/C=C\CCCC(=O)N[C@@H](C)CC`, the inhibition constant (Ki) in test [2] (read-out: Ki) turned out to be 377 nM. As for `CC/C=C/C/C=C\C/C=C\C/C=C\C/C=C/CCCC(=O)NCCO`, the Ki was found to be 162 nM in test [2] (read-out: Ki) and 1470 nM in test [9]. `CCCCC/C=C\C/C=C\C/C=C\C/C=C\CCCC(=O)NC(C)(C)CC`: the inhibition constant Ki in test [2] (read-out: Ki) is 447 nM. As to `CCCCC/C=C\C/C=C\C/C=C\C/C=C\CCC(C)C(=O)NCCC` (configuration not stated), the inhibition constant (Ki) in test [2] (read-out: Ki) worked out at 7.4 nM. Same read-out and setting: to `CCCCC/C=C\C/C=C\C/C=C\C/C=C\CCCC(=O)NCC(=O)O` [ARACHIDONOYL GLYCINE] belongs over 10000 nM.

In the case of `CCCCC/C=C\C/C=C\C/C=C\C/C=C\CCCC(=O)NCCCC`, the Ki turned out to be 236 nM in [2] (read-out: Ki) and 30 nM in test [1].

For the molecule `CCCCC/C=C\C/C=C\C/C=C\C/C=C\CCCC(=O)NCCCO`, the figures for the Ki in test [1], in test [7] and in [8] were 13 nM, 189 nM and 364 nM, respectively. Regarding `CCCCC/C=C\C/C=C\C/C=C\C/C=C\CCC(C)(C)C(=O)NC[C@H](C)O`, in test [2] (read-out: Ki), the Ki was determined as 46.6 nM.

Take `CCCCC/C=C\C/C=C\C/C=C\C/C=C\CCCC(=O)N[C@H](C)CC`: the Ki in [2] (read-out: Ki) came to 240 nM.

Regarding `CCCCC/C=C\C/C=C\C/C=C\C/C=C\CCCC(=O)NC`, in [2] (read-out: Ki), the inhibition constant (Ki) stood at 60 nM. Still for that read-out and setting: the figure for `CC/C=C/C/C=C\C/C=C\CCCCCCCCCC(=O)NCCO` is over 10000 nM. Same read-out and setting: the figure for `CCCCC/C=C\C/C=C\C/C=C\C/C=C\CCCC(=O)NCCCCC` is over 1000 nM. With `CCCCCCCCCCCCCCCC(=O)NCCO` [PALMIDROL], the inhibition constant (Ki) entry in test [10] and in [2] was “Not Active” throughout. As to `CCCCC/C=C\C/C=C\C/C=C\C/C=C\CCCC(=O)NCCC(C)C`, the values for the Ki in test [2] (read-out: Ki) and in [7] were 575 nM and 1860 nM, respectively. Consider `CCCCC/C=C\C/C=C\C/C=C\C/C=C\CCCC(=O)N(CC)CC`, for which the Ki in test [2] (read-out: Ki) is over 1000 nM. The same measure, in the same setting: to `CCCCC/C=C\C/C=C\C/C=C\C/C=C\CCCC(=O)N(C)C` belongs over 1000 nM; to `CCCCC/C=C\C/C=C\C/C=C\C/C=C\CCC(C)(C)C(=O)N[C@@H](C)CO`, 191 nM.

Consider `CCCCCCCC/C=C\CCCCCCCCCC(=O)NCCO`, for which the Ki in test [2] (read-out: Ki) was over 1000 nM; in test [9], over 10000 nM.

Turning to `CCCCC/C=C\C/C=C\C/C=C\C/C=C\CCCC(=O)NO`, the Ki in test [2] (read-out: Ki) is over 1000 nM. As for `CCCCCC#CCC#CCC#CCC#CCCCC(=O)NCCO`, the Ki result in [2] was “Not Active”. `CCCCC/C=C\C/C=C\C/C=C\C/C=C\CCCC(=O)NCCC`: the Ki in [2] (read-out: Ki) came out at 11.7 nM; in test [1] it was 7.3 nM.

Consider `CCCCC/C=C\C/C=C\C/C=C\C/C=C\CCCC(=O)NCCOP(=O)(O)O`, for which the inhibition constant Ki in [2] (read-out: Ki) amounted to 191 nM.

Regarding `CCCCC/C=C\C/C=C\C/C=C\C/C=C\CCCC(=O)NC(C)C`, the Ki in [2] (read-out: Ki) was 13.6 nM. With `CC/C=C/C/C=C\C/C=C\CCCCCCCC(=O)NCCO`, the Ki entry in [2] is “Not Active”. As for `CCCCC/C=C\C/C=C\C/C=C\C/C=C\CCCC(=O)N(CCC)CCO`, the inhibition constant (Ki) in test [2] (read-out: Ki) is over 10000 nM. The same measure, in the same setting: to `CCCCC/C=C\C/C=C\C/C=C\C/C=C\CCCC(=O)N(CC)CCO` belongs over 10000 nM. Same read-out and setting: to `CCCCC/C=C\C/C=C\C/C=C\C/C=C\CCCC(=O)NC(C)(C)CO` belongs 162 nM.

Broadly, the Ki is a measure of affinity in units of concentration, obtained from inhibition or displacement.
